Data taken from PMC3288683 (Bioconjugate Chemistry, 2012).

Tests used:
SH-SY5Y cells [1] = assay: specificity of uptake by flow cytometry; assay type: cell-based, human; conditions: 0.1 μM, 6 h at 37°C, three replicate experiments
CHO-K1 cells [2] = assay: specificity of uptake by flow cytometry, negative control cells; assay type: cell-based, Chinese hamster; conditions: all concentrations (0.1, 0.2, 0.35, 0.5 μM), 6 h at 37°C
SH-SY5Y cells [3] = assay: time course of agent uptake by confocal microscopy; assay type: cell-based, human; conditions: 0.1 μM, 37°C
CHO-K1 cells [4] = assay: comparative uptake study by confocal microscopy, negative control cells; assay type: cell-based, Chinese hamster
SH-SY5Y cells [5] = assay: live cell co-localization with RFP-labeled Rab5 in early endosomes; assay type: cell-based, human; conditions: 0.1 μM, 1 h at 37°C, intensities along the x-axis, Amira 5 software
SH-SY5Y cells [6] = assay: Vybrant MTT Cell Proliferation Assay; assay type: cell-based, human; conditions: SH-SY5Y cells, 0.1, 0.5 and 1 μM, 12 h at 37°C, absorbance at 540 nm
In short: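 SH-SY5Y cells, maintained in 1:1 DMEM:F12 with 10% FBS at 37°C under 5% CO2, seeded at 2 × 10^4 cells/well and grown overnight in phenol red-free DMEM:F12. Exposed to test compound (0.1, 0.5, 1 μM) for 12 h at 37°C, then to MTT 1 mg/mL for 4 h. Formazan dissolved in Me2SO; absorbance read at 540 nm against untreated control cells.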

SH-SY5Y cells [7] = assay: comparative uptake study by confocal microscopy; assay type: cell-based, human; conditions: 0.1 μM, 4 h at 37°C, 3 fields per slide

Cc1cn(CC(=O)N(CCNC(=O)CN(CCNC(=O)CN(CCNC(=O)CN(CCNC(=O)CN(CCNC(=O)CN(CCNC(=O)CN(CCNC(=O)CN(CCNC(=O)CN(CCNC(=O)COCCOCCNC(=O)[C@H](CO)NC(=O)[C@H](Cc2ccccc2)N(C)C(=O)CNC(=O)[C@@H](C)NC(=O)[C@@H](N)Cc2ccc(O)cc2)C(=O)Cn2ccc(N)nc2=O)C(=O)Cn2cnc3c(N)ncnc32)C(=O)Cn2cc(C)c(=O)[nH]c2=O)C(=O)Cn2cnc3c(=O)[nH]c(N)nc32)C(=O)Cn2cnc3c(=O)[nH]c(N)nc32)C(=O)Cn2cc(C)c(=O)[nH]c2=O)C(=O)Cn2cnc3c(=O)[nH]c(N)nc32)C(=O)Cn2ccc(N)nc2=O)CC(=O)NCCN(CC(=O)NCCN(CC(=O)NCCN(CC(=O)NCCOCCOCC(=O)N[C@@H](CSC2CC(=O)N(CCCCCNC(=O)c3ccc(-c4c5ccc(=N)c(S(=O)(=O)O)c-5oc5c(S(=O)(=O)O)c(N)ccc45)c(C(=O)O)c3)C2=O)C(=O)O)C(=O)Cn2ccc(N)nc2=O)C(=O)Cn2cnc3c(N)ncnc32)C(=O)Cn2ccc(N)nc2=O)c(=O)[nH]c1=O (stereo partly drawn) [WT4879, Tyr-D-Ala-Gly-N-MePhe-Ser-AEEA-CAT GGT GCT CAC-AEEA-Cys-AlexaFluor488]
uptake of WT4879 relative to WT4786 (ratio of specific over non-specific uptake) (SH-SY5Y cells [1]): ~ 5 fold
specificity ratio (WT4879 vs WT4786 uptake) (CHO-K1 cells [2]): 1 ± 0.3
time course of uptake intensity (SH-SY5Y cells [3]; 0-12 h, ImageJ, three regions of interest): increased with time up to 4 h, leveling off thereafter
uptake at 0.25 and 0.5 h (SH-SY5Y cells [3]; data not shown): No significant uptake
uptake after 1 h (SH-SY5Y cells [3]; uniformly distributed in the cytoplasm): taken up strongly
uptake in CHO-K1 cells relative to SH-SY5Y cells (CHO-K1 cells [4]; 0.1 μM, 4 h at 37°C, confocal microscopy, 3 fields per slide): ~ 21%
non-specific uptake in control cell-line CHO-K1 (CHO-K1 cells [4]; conclusion, in words): minimal non-specific uptake
overlap of AlexaFluor 488 intensity with RFP-labeled Rab5 intensity (SH-SY5Y cells [5]): > 95%
cellular toxicity (MTT cell viability) (SH-SY5Y cells [6]): No cellular toxicity was observed

Ala-D-Ala-Gly-N-MePhe-Ser-AEEA-CAT GGT GCT CAC-AEEA-Cys-AlexaFluor488 [WT4786]
uptake in SH-SY5Y cells relative to the specific WT4879 (SH-SY5Y cells [7]): ~ 20%
